# Screens from PubChem.
# Sampled rows, rich in hits. Any-hit rate of the full collection: about 1.6%.
# TPT1 inh: C. albicans TPT1 enzyme inhibition; 300,000 compounds, 0.81% hits; recombinant caTPT1, FP RNA substrate dephosphorylation; AID 1962; inhibition, % at 5 µM;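 active = inhibition above the mean of all tested compounds plus 3 SD, set per screening campaign, cut at about 24% in these data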;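 note: plate controls were DMSO alone for no effect and ferristatin control at 100 nM for full effect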
# HNF4A DNA FP: change in binding of human HNF4 alpha to DNA | activity change, % at 10 µM | P41235 | HNF4a-FITC DNA binding, fluorescence polarization, 1 h | 360,000 compounds, 0.3% hits; in the data active = activity change above about 30%, passing the limit was not always enough
# Rpn11 block: Rpn11 (human) deubiquitinase inhibition; AID 588493; calls only at 20 µM; O00487; human 26S proteasome, Ub4-pepOG fluorescence polarization; 20S core pre-blocked with epoxomicin; 360,000 compounds, 0.59% hits;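 active = inhibition at 20 µM, scaled to each plate's controls, above about 33%, limit read from the data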
# PKA-R1A activ: activators of PKA-R1A complex | P00514+P68181 | PKA-R1A dissociation, Cy5-IP20 fluorescence polarization; scaled: DMSO 0%, 113 µM cGMP 100% | activation, % at 11.4 µM | 340,000 compounds, 0.083% hits | AID 504707;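 active = percent activation above the mean of all tested compounds plus 3 SD, cut at about 19% in these data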;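 note: higher means more PKAc released from R1A so a rise in polarization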
# CSN inh: blocks human CSN-mediated cullin deneddylation; inhibition, % at 12.5 µM; Purified CSN, SCF-Nedd8-OG deneddylation, fluorescence polarization; AID 651999; 360,000 compounds, 0.38% hits;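 active = pattern-corrected inhibition above about 35%, with an unprinted fluorescence ratio check between 0.5 and 1.5, limit read from the data, passing the limit was not always enough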;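 note: 0% = enzyme with substrate and 100% = substrate without enzyme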
#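 Test system: purified human Csn5 enzyme expressed in HEK293T cells. Amount: 0.24 nM enzyme. Reagent: SCFSkp2-Nedd8OG substrate at 10 nM final. Schedule: 90 min incubation of compound, enzyme and substrate at room temperature. Detection: fluorescence polarization. Read-out: % inhibition of substrate cleavage by Csn5.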
# PKA-R2B act: activators of human PKA-R2B complex. 340,000 compounds, 0.079% hits. activation, % at 11.4 µM. PKA-R2B holoenzyme dissociation, Cy5-IP20 fluorescence polarization; R2B truncated from residue 108, S112A mutant; 0% DMSO only, 100% 113 µM cGMP. P22694+P31323;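 active = activation above a cutoff set at the mean over all compounds plus 3 SD, cut at about 18% in these data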;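 note: higher means more holoenzyme dissociation and a rise in polarization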
# Rpn11 inh conf: confirmation of human proteasome Rpn11 inhibitors; shares compounds with Rpn11 block; purified human 26S proteasome, Ub4-pepOG fluorescence polarization; proteasome pretreated with epoxomicin; inhibition, % at 20 µM; 1,900 compounds, 29% hits; AID 602318
# MMP-2 counter: blocks human MMP-2, flagging nonselective RPN11 hits; recombinant MMP-2, FRET peptide cleavage fluorescence; 1,900 compounds, 4% hits; shares compounds with Rpn11 block; inhibition, % at 20 µM;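 note: human MMP-2 activated beforehand with APMA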
# Target sequence (P08253 whole entry, looked up): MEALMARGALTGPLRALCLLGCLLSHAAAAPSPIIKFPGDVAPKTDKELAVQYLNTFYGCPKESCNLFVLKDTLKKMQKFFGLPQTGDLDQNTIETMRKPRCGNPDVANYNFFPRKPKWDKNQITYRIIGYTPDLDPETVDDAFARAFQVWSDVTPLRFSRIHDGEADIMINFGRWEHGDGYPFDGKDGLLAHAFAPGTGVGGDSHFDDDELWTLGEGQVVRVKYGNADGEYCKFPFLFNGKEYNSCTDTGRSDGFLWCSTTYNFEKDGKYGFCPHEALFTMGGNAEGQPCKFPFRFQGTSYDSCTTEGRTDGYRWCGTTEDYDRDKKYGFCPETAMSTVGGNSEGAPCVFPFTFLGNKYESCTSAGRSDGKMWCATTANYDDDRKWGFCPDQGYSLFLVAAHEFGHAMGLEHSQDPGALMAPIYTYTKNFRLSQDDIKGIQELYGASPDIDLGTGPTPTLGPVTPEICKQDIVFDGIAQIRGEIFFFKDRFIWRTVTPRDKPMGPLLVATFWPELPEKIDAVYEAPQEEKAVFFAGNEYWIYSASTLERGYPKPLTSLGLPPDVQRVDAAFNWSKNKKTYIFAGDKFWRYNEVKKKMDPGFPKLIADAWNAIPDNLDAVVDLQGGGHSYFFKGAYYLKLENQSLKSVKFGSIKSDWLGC
# Thrombin inh: counter-screen for RPN11 inhibitors: inhibition of bovine thrombin; shares compounds with Rpn11 block; AID 602333; 1,900 compounds, 13% hits; inhibition, % at 20 µM; bovine thrombin cleavage of Ub4-pepOG, fluorescence polarization;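 active = mean inhibition at least 40% at 20 µM, or signal 3 deviations below plate average, so some actives read negative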;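 note: plate controls were thrombin with DMSO for no effect and buffer wells lacking thrombin for full effect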
# Numbers without * were called inactive; i = inactive; x = no result shown; + = active, no number. Cut-off read from the data, not from the text of the source, unless noted: active = inhibition above about 40%; inactive = the rest.
SMILES,TPT1 inh,HNF4A DNA FP,Rpn11 block,PKA-R1A activ,CSN inh,PKA-R2B act,Rpn11 inh conf,MMP-2 counter,Thrombin inh
NNC(=O)c1oc2nc(-c3ccccc3)cc(-c3ccccc3)c2c1N,-1,5,i,4,3,-4,x,x,x
Cc1ccc(Cn2ncc3c(N4CCN(C)CC4)ncnc32)cc1,1,5,i,-3,-3,8,x,x,x
COc1ccccc1CNS(=O)(=O)c1cc(-c2cc(C)no2)ccc1C(C)C,1,1,i,0,-3,-6,x,x,x
CC(C)[C@H](NC(=O)c1ccccc1Cl)C(=O)Nc1ccc(S(=O)(=O)Nc2nccs2)cc1,x,4,i,-4,-3,-15,x,x,x
O=C(O)CC/C(=C/c1cccc(NC(=O)c2ccccc2Cl)c1)c1nc2ccccc2s1,x,6,i,-12,8,-4,x,x,x
O=C(OCC(=O)N1CCCC1)c1ccc(S(=O)(=O)N2CCOCC2)cc1,3,4,i,1,1,-2,x,x,x
COc1ccc(Cl)cc1NC(=O)CN(C)C(=O)c1ccc2c(c1)CC(c1ccccc1)OC2=O (stereo unspecified),x,-2,i,0,-1,4,x,x,x
COc1cc(/C=C(\CCC(=O)O)c2nc3ccccc3s2)ccc1OCC(=O)Nc1c(Cl)cccc1Cl,x,-27,+,8,7,7,27,-1,1
O=C(COC(=O)c1ccc(S(=O)(=O)N2CCc3ccccc3C2)cc1)NC1CCS(=O)(=O)C1 (stereo unspecified),0,0,+,8,1,3,-12,25,-22
CCOC(=O)C1CCCN(C2=NC(=O)/C(=C/c3ccc(O)c(OCC)c3)S2)C1 (stereo unspecified),10,8,+,-9,27,4,37,-56,30
COc1ccc(C2CC(c3cccc([N+](=O)[O-])c3)=NN2/C(C)=C/C(C)=O)cc1 (stereo unspecified),x,87*,+,2,57*,-6,142*,-4,151*
CCOC(=O)C1=C(C)Nc2sc(C(=O)c3ccc(F)cc3)c(N)c2C1c1ccc(C(=O)OC)cc1 (stereo unspecified),5,3,+,-6,6,3,11,32,-11
COC(=O)Cn1c(=O)c(=O)n(CC(=O)OC)c2ccccc21,0,1,i,-3,5,3,x,x,x
COc1cc(CN2c3ccccc3C(=O)CS2(=O)=O)cc(OC)c1,x,2,+,3,-1,-4,82*,-46,-18
CN1/C(=C\C(=S)NC(=O)c2cccc(Br)c2)C(C)(C)c2ccccc21,4,19,+,-5,22,4,25,22,9
O=C(C[C@H]1C[C@H](C(=O)N2CCOCC2)[C@@]2(CCC3CCCC3)c3[nH]c4cc(-c5ccco5)ccc4c3CCN2C1=O)NCCC1=CCCCC1,x,9,+,0,8,8,2,-24,-6
CCN1CCN(Cc2ccc(NC(=O)c3ccc(C)c(NC(=O)c4cccc(-c5cn[nH]c(=O)c5)c4)c3)cc2C(F)(F)F)CC1,0,4,i,-8,3,4,x,x,x
O=c1[nH]c2ccc(Cl)cc2c(-c2ccccc2)c1SC(=S)N1CCOCC1,-5,-4,+,-9,1,1,7,1,-14
Cc1n[nH]c2ccc([N+](=O)[O-])cc2c1=O,x,2,i,2,-3,-2,x,x,x
O=C1CS(=O)(=O)N(Cc2ccccc2F)c2ccc(Br)cc21,x,1,+,2,3,1,-15,-32,-14
CC(=O)c1cccc(NC(=O)C2CC(=O)N(c3cccc(C)c3C)C2)c1 (stereo unspecified),0,-1,+,0,1,-3,-9,-27,-7
CC(C)c1ccc(N(CC(=O)N/N=C/c2ccc(OC3CSC3)cc2)S(=O)(=O)c2ccccc2)cc1,-2,-3,+,2,-2,5,-19,-5,-19
CCCN1CCN(C(=O)C2CCN(S(=O)(=O)c3ccc4c(c3)NC(=O)C(C)S4)CC2)CC1 (stereo unspecified),9,24,+,-7,15,0,28,-1,15
Cc1cc(C(=O)NC2CCCc3ccccc32)c(C)o1 (stereo unspecified),1,4,i,-17,-4,-6,x,x,x
Cc1ccc(-n2cccc2/C=C2/C(=N)N3C(=NC2=O)SN=C3S(C)(=O)=O)cc1,17,9,+,1,25,7,63*,-1,29
SMILES,TPT1 inh,HNF4A DNA FP,Rpn11 block,PKA-R1A activ,CSN inh,PKA-R2B act,Rpn11 inh conf,MMP-2 counter,Thrombin inh
O=C(Nc1ccc2nn(-c3ccccc3)nc2c1)c1ccc(Br)o1,4,-2,+,2,26,-4,35,38,-6
Cc1cc(Nc2ccc3c(c2)OCCO3)c2cc(Cl)ccc2n1,1,4,i,-4,-12,-8,x,x,x
N#CC(C(=O)NCCc1ccccc1)c1nc2ccccc2nc1N1CCCCC1 (stereo unspecified),0,11,+,-6,3,-9,-81,-68,-79
COc1ccc(C(=O)Nc2nc(-c3cccs3)cs2)cc1,1,0,i,1,5,2,x,x,x
Cc1ccc(OC(C)C(=O)Nc2ccc3c(c2)n(C)c(=O)n3C)c(C)c1 (stereo unspecified),x,-4,i,-2,-6,-6,x,x,x
CC1(C)Cc2c(C#N)c(SCCC#N)nc(N3CCOCC3)c2CS1,-1,-5,+,13,0,-2,3,-19,-2
CCc1cccc(CC)c1NC(=O)NC1CCCCC1,-2,1,i,12,-4,5,x,x,x
FC(F)(F)c1cccc(N2CCN(C3CC4CCC3C4)CC2)c1 (stereo unspecified),-1,0,i,-1,-3,6,x,x,x
COc1cc(/C=C2\SC(=Nc3ccc(O)cc3)NC2=O)cc(OC)c1OC,0,x,x,x,x,x,x,x,x
C=CCN(CC=C)C(=O)CN1C(=O)NC(c2ccccc2)(c2ccccc2)C1=O,-3,0,i,8,0,1,x,x,x
CC1(C(=O)NCC2CCCO2)Oc2cccnc2NC1=O (stereo unspecified),-1,1,i,9,0,-3,x,x,x
